This sample holds only a part of the variants without activity.

This note sets out measurements from the RNAGym collection of RNA variant scans (doi:10.1126/science.aae0568).

B1: tRNA (parent)
chain: GUUCCGUUGGCGUAAUGGUAACGCGUCUCCCUCCUAAGGAGAAGACUGCGGGUUCGAGUCCCGUACGGAACG

The variants in this series derive from B1. Description: yeast fitness relative to wild type (ratio to wild type); higher = fitter; tRNA-Arg(CCU), competitive growth, 37 C, YPD. The gist of the method:
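For this measurement, the tRNA-Arg(CCU) gene was varied by chemical synthesis at a 3% per-site mutation rate across 69 sites, and each variant was placed at the native genomic locus in Saccharomyces cerevisiae. The pooled strains went through a 24-hour competition in YPD at 37°C in six parallel replicates, with amplicons from start and end populations read by 100-nucleotide paired-end sequencing. Darwinian fitness relative to wild type followed from the change in each genotype's frequency. Genotypes needed ≥ 100 starting reads, and estimates < 0.5 were set to 0.5.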
Consider C5G C29A G48A A65U, for which the yeast fitness was at most 0.5.

Consider C5G G23A C61G, for which the yeast fitness was at most 0.5.

For the variant C5G G23A C61A, the yeast fitness was 0.529.

As to C5G C30U C34U A37U G68C, the yeast fitness is at most 0.5.

For C5G G48A G68C, the yeast fitness worked out at 0.653.

As for C5G C30A A36G U64C, the yeast fitness is at most 0.5.

As to C5G C27G, the yeast fitness is 0.81.

As for C5G C66U, the yeast fitness is 0.74.

As for C5G C29U A43C U54G C60G C62U, the yeast fitness was at most 0.5.

Consider C5G C29A U32G, for which the yeast fitness was at most 0.5.

On to C5G G52A, for which the yeast fitness was 0.806.

For the variant C5G G6C U64C, the yeast fitness amounted to 0.586.

On to C5G G48C C49U U54G C66A, for which the yeast fitness was found to be 0.682.

Turning to C5G C29U A37G C66U, the yeast fitness turned out to be 0.536.

In the case of C5G C31A G67C, the yeast fitness worked out at 0.62.

On to C5G G10C G68U, for which the yeast fitness was at most 0.5.

As to C5G C30U C31G C61A A69U, the yeast fitness was at most 0.5.

For C5G G10C C31U A70G, the yeast fitness was at most 0.5.

For C5G G10C G67A, the yeast fitness is at most 0.5.

In the case of C5G C29G C33A, the yeast fitness was at most 0.5.

C5G C27U G56A: the yeast fitness was found to be 0.619.

For C5G G17A G18A A57C, the yeast fitness amounted to 0.554.

As to C5G C55U G68C, the yeast fitness was found to be 0.506.

With C5G C46G A69U, the yeast fitness is 0.712.

For C5G C34A A37U G44A G51A C55A, the yeast fitness amounted to 0.654.

On to C5G G10C A15C C34U C55A, for which the yeast fitness is at most 0.5.

With C5G C55U A65C A70U, the yeast fitness was at most 0.5.

With C5G C55G U59C C60U G67U, the yeast fitness was at most 0.5.

On to C5G G17C A42U G52A G67U, for which the yeast fitness is at most 0.5.

In the case of C5G G50A A69U, the yeast fitness was 0.742.

On to C5G G50A A69C, for which the yeast fitness is 0.571.

Consider C5G G10C C29A U32A C46G A57C, for which the yeast fitness was at most 0.5.

For C5G G6A G23A, the yeast fitness is at most 0.5.

As for C5G G12C G18A C24U C29U A36G, the yeast fitness is 0.608.

For the variant C5G G23A C34A, the yeast fitness turned out to be 0.723.

Regarding C5G C66G G68C, the yeast fitness is at most 0.5.

Consider C5G G25A C46U G50C C66U, for which the yeast fitness was at most 0.5.

For C5G C24U C33U C46A, the yeast fitness is at most 0.5.

With C5G G9C A20G A21C U59C, the yeast fitness was at most 0.5.

On to C5G C34U G44C U47G, for which the yeast fitness was at most 0.5.

As for C5G G6C C30G C33U A45U, the yeast fitness was at most 0.5.

For the variant C5G G17A A20C C49G G51A, the yeast fitness was at most 0.5.

Consider C5G C34U C55G A70G, for which the yeast fitness is at most 0.5.

For C5G C33U, the yeast fitness was determined as 0.673.

C5G C33A: the yeast fitness was found to be 0.616.

With C5G C34G C62A G63A, the yeast fitness was at most 0.5.

As to C5G C33U A57G, the yeast fitness is at most 0.5.

Consider C5G G12A A14G C30G A45G G52A, for which the yeast fitness is at most 0.5.

Regarding C5G C27U C29G, the yeast fitness was at most 0.5.

In the case of C5G C27U C31A U35C C55G C66U A70C, the yeast fitness is at most 0.5.

Consider C5G G18A C27G C30U C31G, for which the yeast fitness was at most 0.5.

Regarding C5G G17C G23C C33G A43C, the yeast fitness was at most 0.5.

With C5G G48A G56C A65G, the yeast fitness is at most 0.5.

Consider C5G G52A A65G A70U, for which the yeast fitness was at most 0.5.

For the variant C5G C30G G56A G58C C61G, the yeast fitness is at most 0.5.

Turning to C5G C60U C62G, the yeast fitness is 0.634.

For C5G G10C U13G C31G U59A, the yeast fitness is at most 0.5.

Take C5G G48C G67C: the yeast fitness amounted to 0.573.

C5G C29A G48A: the yeast fitness was at most 0.5.

For C5G G41A A42C G50C A70G, the yeast fitness was at most 0.5.

Turning to C5G G17C C49U C61A, the yeast fitness is at most 0.5.

On to C5G G9C C33G A45G C55G G56C, for which the yeast fitness is at most 0.5.

In the case of C5G C30A A36G C61A, the yeast fitness amounted to 0.592.

As for C5G G9A A43G G48C A69C, the yeast fitness was at most 0.5.

Take C5G C46U G51A U54G: the yeast fitness turned out to be 0.571.

On to C5G C27G A43G, for which the yeast fitness is at most 0.5.

As to C5G C29A U59A, the yeast fitness is at most 0.5.

C5G C24U C33U C34U G44A C62G: the yeast fitness was at most 0.5.

On to C5G G39A U47G C49G A69C, for which the yeast fitness came out at 0.764.

Regarding C5G C34U A70U, the yeast fitness is at most 0.5.

Consider C5G G23A G44C G67U, for which the yeast fitness worked out at 0.589.

As to C5G C29U C33U G39C, the yeast fitness came to 0.724.

C5G G18C C60G: the yeast fitness was at most 0.5.

C5G G18C C31A: the yeast fitness is at most 0.5.

Regarding C5G C34G, the yeast fitness stood at 0.62.

In the case of C5G C34U, the yeast fitness is 0.599.

On to C5G C30U A42G, for which the yeast fitness worked out at 0.57.

For C5G G48A C49U A57G, the yeast fitness stood at 0.624.

Take C5G G39A U47G C49G C66U A69C: the yeast fitness was determined as 0.57.

As to C5G C31A C55U A65C A70U, the yeast fitness was at most 0.5.

For C5G C49U G63C, the yeast fitness is at most 0.5.

For the variant C5G C29U C30A C66U, the yeast fitness was determined as 0.645.

As to C5G G25C C29G A65U, the yeast fitness was at most 0.5.

Turning to C5G G9C A20U A21G C24G C27G A43G, the yeast fitness is at most 0.5.
